Measurements taken from ChEMBL document CHEMBL1131232, “New azole antifungals. 3. Synthesis and antifungal activity of 3-substituted-4(3H)-quinazolinones” (J Med Chem, 1998).
In brackets after ≈: the same amount, converted by molar mass.

How the values were obtained:
[1] = In vitro antifungal activity against 6 filamentous fungi; format: functional
Summary of the method: (§1)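 Agar dilution on Kimmig's agar with 0.5% glycerol, using ATCC strains or clinical isolates. Drug stocks were 800 μg/mL in 50% ethanol, tested as 2-fold dilutions from 80 to 0.03 μg/mL. Inocula were 10⁵ cfu/mL. […] Geometric means took >80 as 160 and ≤0.03 as 0.03.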

Mus musculus [2] = assay: In vivo antifungal activity against murine candidosis model after peroral administration with 0.25 mg/kg at various time intervals. (percent protection for 100% mortality with untreated group); format: functional; settings: route oral
Summary of the method: (§2)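 Groups of 10 male mice were infected iv with 0.2 mL of C. albicans at 2 to 8×10^7 cfu/mL. Drug was given orally as a suspension in 1% Tween + 0.2% carboxymethylcellulose at 1, 4 and 24 h post-infection; controls got vehicle only. Survival was scored on days 3, 5, 7 and 9. Read-out was % survival on the day all untreated controls died, or on the day all mice given fluconazole at the same dose died.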

Mus musculus [3] = assay: In vivo antifungal activity against murine candidosis model after peroral administration with 0.25 mg/kg at various time intervals. (percent protection for 100% mortality with fluconazole-treated group.); format: functional; settings: route oral; summary of the method: as §2
[4] = In vitro for antifungal activity against 10 yeasts; format: functional; summary of the method: as §1
Mus musculus [5] = assay: (§3) In vivo antifungal activity against murine candidosis model after peroral administration with 2.5 mg/kg at various time intervals. (percent protection for 100% mortality with fluconazole-treated group.); format: functional; settings: route oral; summary of the method: as §2
Mus musculus [6] = assay: In vivo antifungal activity against murine candidosis model after peroral administration with 2.5 mg/kg at various time intervals. (percent protection for 100% mortality with untreated group); format: functional; settings: route oral; summary of the method: as §2
Candida albicans [7] = assay: as §3; format: functional; settings: route oral; summary of the method: as §2
Candida albicans [8] = assay: In vivo antifungal activity against murine candidosis model after peroral administration with 0.5 mg/kg at various time intervals. (percent protection for 100% mortality with untreated group); format: functional; settings: route oral; summary of the method: as §2
Candida albicans [9] = assay: In vivo antifungal activity against murine candidosis model after peroral administration with 0.5 mg/kg at various time intervals. (percent protection for 100% mortality with fluconazole-treated group.); format: functional; settings: route oral; summary of the method: as §2
Candida albicans [10] = assay: The compound was tested in vitro for antifungal activity against Candida albicans.; format: functional; summary of the method: as §1
[11] = Half-life in rats after iv administration; format: ADME, organism-based; settings: rat, in vivo
Rattus norvegicus [12] = assay: In vivo activity against disseminated aspergillosis (liver) in immunocompromized rat model at a dose of 25 mg/kg, bid, po; format: functional
Summary of the method: (§4)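 Male Sprague–Dawley rats, 10 per group, were immunosuppressed with dexamethasone 21-acetate 1 mg/kg/day po from 4 days before iv infection. Oral dosing in 1% Tween 80 + 0.2% CMC was given 1 and 8 h post-infection, then bid for 6 more days. Vehicle controls were dosed po bid. On day 7, liver homogenate was plated on Sabouraud agar (37 °C, 7 days) and log cfu/g recorded.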

Mus musculus [13] = assay: The compound was tested in vivo for anti-candida activity in mice model 2(dose :5 mg/kg,fluconazole-treated group); format: functional
Oryctolagus cuniculus [14] = assay: In vivo antifungal activity against systemic candidosis in rabbit lung at a dose of 0.5 mg/kg, qd, po.; format: functional
Summary of the method: (§5)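 Male New Zealand rabbits, 10 per group, were infected iv with C. albicans at 1.2×10^7 cfu/kg. Oral dosing in 1% Tween 80 + 0.2% CMC began 4 h post-infection and continued qd for 6 more days; controls received vehicle. On day 7, kidney and lung homogenates in saline (1 mL/g) were plated on Sabouraud agar (37 °C, 7 days); read-out was log cfu/g wet tissue.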

Oryctolagus cuniculus [15] = assay: In vivo antifungal activity against systemic candidosis in rabbit lung at a dose of 2.5 mg/kg, qd, po.; format: functional; summary of the method: as §5
Oryctolagus cuniculus [16] = assay: In vivo antifungal activity against systemic candidosis in rabbit lung at a dose of 12.5 mg/kg, qd, po.; format: functional
Summary of the method: (§6)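 Groups of 10 male New Zealand rabbits were infected iv with C. albicans (1.2×10^7 cfu/kg). Drug was given orally as a suspension in 1% Tween 80 + 0.2% carboxymethylcellulose 4 h post-infection, then qd for 6 more days; controls got vehicle. On day 7, kidney or lung was homogenized in saline and plated on Sabouraud agar (37 °C, 7 days). Read-out was log cfu/g wet tissue.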

Candida albicans [17] = assay: In vivo antifungal activity against murine candidosis model after peroral administration with 1 mg/kg at various time intervals. (percent protection for 100% mortality with fluconazole-treated group.); format: functional; settings: route oral; summary of the method: as §2
Rattus norvegicus [18] = assay: In vivo activity against disseminated aspergillosis (liver) in immunocompromized rat model at a dose of 50 mg/kg, bid, po; format: functional; summary of the method: as §4
Mus musculus [19] = assay: The compound was tested in vivo for anti-candida activity in mice model 1 (dose :0.5 mg/kg,fluconazole-treated group); format: functional
Mus musculus [20] = assay: The compound was tested in vivo for anti-candida activity in mice model 1(dose: 0.5 mg/kg, untreated group).; format: functional
Oryctolagus cuniculus [21] = assay: In vivo antifungal activity against systemic candidosis in rabbit kidney at a dose of 12.5 mg/kg, qd, po.; format: functional; summary of the method: as §6
Mus musculus [22] = assay: The compound was tested in vivo for anti-candida activity in mice model 2(dose: 5 mg/kg, untreated group).; format: functional
Candida albicans [23] = assay: In vivo antifungal activity against murine candidosis model after peroral administration with 1 mg/kg at various time intervals. (percent protection for 100% mortality with untreated group); format: functional; settings: route oral; summary of the method: as §2
Oryctolagus cuniculus [24] = assay: In vivo antifungal activity against systemic candidosis in rabbit kidney at a dose of 2.5 mg/kg, qd, po.; format: functional; summary of the method: as §5
Rattus norvegicus [25] = assay: In vivo activity against disseminated aspergillosis (liver) in immunocompromized rat model at a dose of 5 mg/kg, bid, po; format: functional; summary of the method: as §4
Oryctolagus cuniculus [26] = assay: In vivo antifungal activity against systemic candidosis in rabbit kidney at a dose of 0.5 mg/kg, qd, po.; format: functional; summary of the method: as §5
Rattus norvegicus [27] = assay: In vivo activity against disseminated aspergillosis (liver) in immunocompromized rat model at a dose of 1 mg/kg, bid, po; format: functional; summary of the method: as §4
Rattus norvegicus [28] = assay: In vivo activity against disseminated aspergillosis (liver) in immunocompromized rat model at a dose of 2 mg/kg, bid, po; format: functional
Candida albicans [29] = assay: Tested in vivo for anti-candida activity in mice model 1 (dose: 0.5 mg/kg, untreated group).; format: functional
Mus musculus [30] = assay: The compound was tested in vivo for anti-candida activity in mice model 2(dose :1 mg/kg,fluconazole-treated group); format: functional
Mus musculus [31] = assay: The compound was tested in vivo for anti-candida activity in mice model 2(dose: 1 mg/kg, untreated group).; format: functional
Candida albicans [32] = assay: Tested in vivo for anti-candida activity in mice model 1 (dose:0.5 mg/kg, fluconazole-treated group); format: functional
Mus musculus [33] = assay: The compound was tested in vivo for anti-candida activity in mice model 1(dose: 1 mg/kg, untreated group).; format: functional
Mus musculus [34] = assay: The compound was tested in vivo for anti-candida activity in mice model 1(dose: 1 mg/kg,fluconazole-treated group); format: functional

## C[C@@H](n1cnc2cc(Cl)ccc2c1=O)[C@@](O)(Cn1cncn1)c1ccc(F)cc1F
[1]; read-out: MIC
  MIC: > 80 µg/mL
Mus musculus [2]
  Protection: 0%
Mus musculus [3]
  Protection: 0%
[4]; read-out: MIC
  MIC: > 80 µg/mL

## C[C@@H](n1cnc2ncccc2c1=O)[C@](O)(Cn1cncn1)c1ccc(F)cc1F
[1]; read-out: MIC
  MIC: > 80 µg/mL
Mus musculus [5]
  Protection: 0%
Mus musculus [6]
  Protection: 0%
[4]; read-out: MIC
  MIC: 43 µg/mL (≈ 108 µM)

## C[C@@H](n1cnc2cc(Cl)ccc2c1=O)[C@](O)(Cn1cncn1)c1ccc(Cl)cc1Cl
[1]; read-out: MIC
  MIC: 1.6 µg/mL (≈ 3.44 µM)
Candida albicans [7]
  Protection: 0%
Mus musculus [6]
  Protection: 80%
[4]; read-out: MIC
  MIC: 0.2 µg/mL (≈ 0.43 µM)

## C[C@@H](n1cnc2cc(I)ccc2c1=O)[C@](O)(Cn1cncn1)c1ccc(F)cc1F
Candida albicans [8]
  Protection: 100%
[1]; read-out: MIC
  MIC: 0.9 µg/mL (≈ 1.72 µM)
Candida albicans [9]
  Protection: 0%
Candida albicans [10]
  MIC: < 0.03 µg/mL
[11]
  half-life: > 48 h
[4]; read-out: MIC
  MIC: 0.3 µg/mL (≈ 0.573 µM)

## C[C@H](n1cnc2cc(Cl)ccc2c1=O)[C@](O)(Cn1cncn1)c1ccc(F)cc1F
[1]; read-out: MIC
  MIC: 65 µg/mL (≈ 151 µM)
Mus musculus [2]
  Protection: 0%
Mus musculus [3]
  Protection: 0%
[4]; read-out: MIC
  MIC: 7.4 µg/mL (≈ 17.1 µM)

## C[C@@H](n1cnc2cc(Cl)ccc2c1=O)[C@](O)(Cn1cncn1)c1ccc(F)cc1F (stereo in doubt; 20) [ALBACONAZOLE]
Rattus norvegicus [12]
  Log cfu/g: 0.48
Mus musculus [13]
  Protection: 0%
Candida albicans [8]
  Protection: 0%
Oryctolagus cuniculus [14]
  Log cfu/g: 0.39
Oryctolagus cuniculus [15]
  Log cfu/g: 0.12
[1]
  MIC: 0.7 µg/mL (≈ 1.62 µM)
Oryctolagus cuniculus [16]
  Log cfu/g: 0
Candida albicans [17]
  Protection: 0%
Rattus norvegicus [18]
  Log cfu/g: 0
Mus musculus [19]
  Protection: 0%
Mus musculus [20]
  Protection: 0%
Oryctolagus cuniculus [21]
  Log cfu/g: 0.35
Mus musculus [22]
  Protection: 90%
Candida albicans [23]
  Protection: 0%
Candida albicans [10]
  MIC: < 0.03 µg/mL
Oryctolagus cuniculus [24]
  Log cfu/g: 0.3
Rattus norvegicus [25]
  Log cfu/g: 1.22
Oryctolagus cuniculus [26]
  Log cfu/g: 0.68
Rattus norvegicus [27]
  Log cfu/g: 1.59
[11]
  half-life: 2.9 h
[4]
  MIC: 0.3 µg/mL (≈ 0.695 µM)

## C[C@@H]1[C@H](O)[C@@H](C)/C=C/C=C/C=C/C=C/C=C/C=C/C=C/[C@H](O[C@@H]2O[C@H](C)[C@@H](O)[C@H](N)[C@@H]2O)C[C@@H]2O[C@](O)(C[C@@H](O)C[C@@H](O)[C@H](O)CC[C@@H](O)C[C@@H](O)CC(=O)O[C@H]1C)C[C@H](O)[C@H]2C(=O)O [AMPHOTERICIN B]
Rattus norvegicus [28]
  Log cfu/g: 0.1

## OC(Cn1cncn1)(Cn1cncn1)c1ccc(F)cc1F [FLUCONAZOLE]
[1]; read-out: MIC
  MIC: > 80 µg/mL
Oryctolagus cuniculus [16]
  Log cfu/g: 1.44
Oryctolagus cuniculus [21]
  Log cfu/g: 1.29
[4]; read-out: MIC
  MIC: 30 µg/mL (≈ 98 µM)
Candida albicans [29]
  Protection: 100%

## C[C@H]([C@](O)(Cn1cncn1)c1ccc(F)cc1F)S(C)(=O)=O [GENACONAZOLE]
Mus musculus [30]
  Protection: 20%
Mus musculus [31]
  Protection: 100%
[1]; read-out: MIC
  MIC: 25 µg/mL (≈ 75.5 µM)
[4]; read-out: MIC
  MIC: 8.7 µg/mL (≈ 26.3 µM)
Candida albicans [29]
  Protection: 100%
Candida albicans [32]
  Protection: 100%

## CCC(C)n1ncn(-c2ccc(N3CCN(c4ccc(OC[C@@H]5CO[C@@](Cn6cncn6)(c6ccc(Cl)cc6Cl)O5)cc4)CC3)cc2)c1=O (stereo partly specified) [ITRACONAZOLE]
[1]; read-out: MIC
  MIC: 63 µg/mL (≈ 89.3 µM)
[4]; read-out: MIC
  MIC: 5.2 µg/mL (≈ 7.37 µM)
Candida albicans [29]
  Protection: 0%
Candida albicans [32]
  Protection: 0%

## C[C@@H](c1nc(-c2ccc(C#N)cc2)cs1)[C@](O)(Cn1cncn1)c1ccc(F)cc1F [RAVUCONAZOLE]
Mus musculus [30]
  Protection: 0%
Mus musculus [31]
  Protection: 20%
[1]; read-out: MIC
  MIC: 0.8 µg/mL (≈ 1.83 µM)
[4]; read-out: MIC
  MIC: 0.3 µg/mL (≈ 0.686 µM)
Candida albicans [29]
  Protection: 50%
Candida albicans [32]
  Protection: 0%

## C[C@@H](c1ncncc1F)[C@](O)(Cn1cncn1)c1ccc(F)cc1F [VORICONAZOLE]
[1]; read-out: MIC
  MIC: 0.5 µg/mL (≈ 1.43 µM)
Mus musculus [33]
  Protection: 20%
Mus musculus [34]
  Protection: 0%
[4]; read-out: MIC
  MIC: 0.6 µg/mL (≈ 1.72 µM)
Candida albicans [29]
  Protection: 0%
Candida albicans [32]
  Protection: 0%
